From the EternaBench riboswitch data

Test system: MS2 coat protein
Test: apparent Kd, MS2 coat protein; higher = weaker binding; RNA-MaP array
Method in brief: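 Sequenced DNA templates on an Illumina sequencing chip were transcribed into the designed RNAs. These were incubated at room temperature in Tris-HCl pH 7.5 buffer containing KCl, MgCl2, BSA, DTT, tRNA and Tween20 with fluorescently labeled MS2 coat protein at 1.5 nM to 3 μM, with or without input ligand. Apparent Kd is the median of binding-curve fits per cluster, and designs with fewer than 10 clusters measured were excluded.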

[1] = designed as: OFF switch for flavin mononucleotide, no ligand
[2] = ligand present: flavin mononucleotide, designed as: OFF switch for flavin mononucleotide
[3] = designed as: ON switch for flavin mononucleotide, no ligand
[4] = ligand present: flavin mononucleotide, designed as: ON switch for flavin mononucleotide
[5] = designed as: ON switch for tryptophan, no ligand
[6] = ligand present: tryptophan, designed as: ON switch for tryptophan

Row | Sequence | apparent Kd [1] | apparent Kd [2] | apparent Kd [3] | apparent Kd [4] | also measured
1 | GUGAGACAUGAGGAUCACCCAUGUAAGGAUAUUGCCUCGACCAUAUAAACAUAUCGGACAAGAAGGUACAGGAG | 0.0378 µM | 0.0291 µM |  |  | 
2 | UUGGUUGGGAAAACGAUUUGCACAUGAGGAUCACCCAUGUCGAAGGAUAUGUGGCGCUGUUUGCGACAGAAGGUCGACCUCGCC |  |  | 0.0155 µM | 0.0149 µM | 
3 | AUGUAGCCGUCGACUGUACCUUAUGCCGAUACCAGCUACCCGUGAAGCCCUUGGCAGCGGGAAACAUGAGGAUCACCCAUGUCAG |  |  |  |  | apparent Kd (designed as: OFF switch for theophylline, no ligand): 0.0239 µM; apparent Kd (ligand present: theophylline, designed as: OFF switch for theophylline): 0.0413 µM
4 | ACAUGAGGAUCACCCAUGUUCUCAAGUAUAAUAGAUAAAUCAAGAAGGGCUAAUCGACCGAAUAAGCAGGAUAUUGUGAUAUGG | 0.0183 µM | 0.0212 µM |  |  | 
5 | GACACCCAAGGAUAUCAAUGAAUCAACAUGAGGAUCACCCAUGUCGUCACCAGAUUAAACUGAGAAGGAGGAGAAA | 0.0114 µM | 0.00975 µM |  |  | 
6 | AGUUCUGGAGGAUAUACAUCCUCAAUGUCCAACCUGCGGAUACAUGAGGAUCACCCAUGUAGAAGGCCACACAA | 0.00653 µM | 0.00975 µM |  |  | 
7 | ACGUGGCAACAUGAGGAUCACCCAUGUAAAGAUAAUGAUUACAGAAGGCCCGGAGGAAGGCAAAGGGAGGAUAUGUGUGCCUAC |  |  | 0.0298 µM | 0.0127 µM | 
8 | CCUAGACAAGAGAAGGUUGAGAAGAAACUUUGCAAAGGAUAUCUAAACAUGAGGAUCACCCAUGUCGAUAUAUGGGUAGGCGAA | 0.102 µM | 0.0914 µM |  |  | 
9 | CGUCAACAUGAGGAUCACCCAUGUUUCGAUACCAGUGACCCUCUCCACCCUUGGCAGCGAGCGCCCGCGCCUGAUAAAUCUUCUA |  |  |  |  | apparent Kd (designed as: ON switch for theophylline, no ligand): 0.0121 µM; apparent Kd (ligand present: theophylline, designed as: ON switch for theophylline): 0.0142 µM
10 | AGUCAAAAUUAGAAGGAGCGUUGACCCUGUUAGCUAGGAUAUAAUUCAUGCGAACAUGAGGAUCACCCAUGUAGACGUACCAAC |  |  | 0.0865 µM | 0.0449 µM | 
11 | ACAGCACAUGAGGAUCACCCAUGUCGACAUGUAUUAGGAUAUGAUCCGCGCUAGACACCAUCAGAAGGAAUACCGA |  |  | 0.043 µM | 0.0237 µM | 
12 | GAACCUAUAGGAUAUACAUGAGGAUCACCCAUGUAGCCAUCUAUUCGUGGGACUAGGUGUAGAAGGAUAGCAAA | 0.0127 µM | 0.0118 µM |  |  | 
13 | CUUCAACAUGAGGAUCACCCAUGUAAGGAUAUCUGCCUCACAGCACCAAAGUGCGGGAAGAGAAGGUACGUAGU | 0.0154 µM | 0.0145 µM |  |  | 
14 | AUGGACCCAAAGAAGGAGAUCUGGACGACCCAUCUAGGAUAUUUGGCGCGCCCAUCCACCUGCACAUGAGGAUCACCCAUGUCG |  |  | 0.0119 µM | 0.00955 µM | 
15 | CGACCGCACGAGAAGGCUAGACAGCGGCGAUCUAGAGGAUAUCGACAUUCAACAUGAGGAUCACCCAUGUGAUUCCAACAAGCU | 0.0578 µM | 0.0696 µM |  |  | 
16 | CGUUAAGGCGAGAAGGUGCCGUCCAACAUGAGGAUCACCCAUGUCGGUCGGUGAAUCAAGAGACGCAAGGAUAUCGACAUUAAC | 0.00301 µM | 0.00346 µM |  |  | 
17 | UACGUGGAUGCGGCCGCCACUGCUCUGAGCGAGUUGCUCUAUGGACAUGAGGAUCACCCAUGUCACAGGACCGGGCACGCUUUAA |  |  |  |  | apparent Kd [5]: 0.0104 µM; apparent Kd [6]: 0.00967 µM
18 | UCGAUCAUGUAGAAGGCAUCAGAAACUGGGUGAUGAGGAUAUACGUUAAGACAUGAGGAUCACCCAUGUAAGCAUUGCAAACAC |  |  | 0.116 µM | 0.0863 µM | 
19 | AAAUCUAACGAGAAGGGAGUGGCCGGCCACUUAGCAGACAUGAGGAUCACCCAUGUGAAGAUCACUCAGGAUAUCGAUAAUCCA |  |  | 0.0249 µM | 0.0227 µM | 
20 | UUCGUCGGACACACACAUGAGGAUCACCCAUGUAUCUCAAUCAGAAGGGUAUCACCGGAUAGGGUACAGGAUAUGACUACUAUA |  |  | 0.043 µM | 0.0223 µM | 
21 | GAUACGCAGUCGGCCGCCACUUGCUAAGGUGACAAACCAAAACAUGAGGAUCACCCAUGUCUGAUAAGGACCGGGACCACCAUGG |  |  |  |  | apparent Kd [5]: 0.0795 µM; apparent Kd [6]: 0.0811 µM
22 | UCAAUAUGUCGUUGACAUGAGGAUCACCCAUGUACUAACUAGCAGGAUAUCGUGAUUAACCCUACCGAGAAGGGCUGUUGUAUU |  |  | 0.0407 µM | 0.0349 µM | 
